For assay [1], the target named is Metabotropic glutamate receptor 5 (Rattus norvegicus) (UniProt P31424). The assay can be described thus: (§1) Antagonist activity at rat mGluR5 expressed in HEK293A cells assessed as inhibition of glutamate-induced calcium fluorescence. The format is functional, cell-based. The arrangement: concentration or dose not given beside the values. The conditions noted are these: HEK293-A.

Assay [2] addresses T1, Metabotropic glutamate receptor 5 (Rattus norvegicus, UniProt P31424). Described as §1. The format is functional, cell-based, HEK293-A.
The target of assay [3] is Metabotropic glutamate receptor 5 (Rattus norvegicus) (UniProt P31424). The assay can be described thus: Induction of rat mGluR5 activation expressed in HEK293A cells assessed as maximal response in presence of glutamate. In kind it is cell-based. The conditions noted are these: HEK293-A. The method, boiled down:
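Potentiator mode in rat mGluR5 HEK293A cells loaded with Fluo4-AM (4.0 µM, 45 min, 37 °C) in HBSS/20 mM Hepes/2.5 mM probenecid, pH 7.4. Compound added at 19 s, then submaximal glutamate (150–165 nM) at 109 s. Calcium fluorescence read and compared with maximal glutamate response. Vehicle 0.3% DMSO. Triplicate on three days.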

Assay [4] addresses T1, Metabotropic glutamate receptor 5. The assay can be described thus: Activity at rat mGluR5 expressed in HEK293A cells. In kind it is cell-based, HEK293-A.
The target is the same in assay [5]. The assay can be described thus: Displacement of [3H]methoxy-PEPy from rat mGluR5 expressed in HEK293A cells. The format is cell-based, HEK293-A. In a few lines: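 Membranes from HEK293A cells with rat mGluR5 were incubated with 2 nM (final) [³H]methoxy-PEPy in 50 mM Tris, 0.9% NaCl, pH 7.4. Incubation was 60 min at room temperature with shaking. Bound ligand was separated by GF/B filtration with four buffer washes and counted by scintillation. MPEP defined nonspecific binding. Triplicate on three days.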
(In general: Displacement assays read how much labelled ligand stays bound in the presence of the test substance.)

Some results are limits rather than exact numbers.

T1 sequence (P31424 whole entry): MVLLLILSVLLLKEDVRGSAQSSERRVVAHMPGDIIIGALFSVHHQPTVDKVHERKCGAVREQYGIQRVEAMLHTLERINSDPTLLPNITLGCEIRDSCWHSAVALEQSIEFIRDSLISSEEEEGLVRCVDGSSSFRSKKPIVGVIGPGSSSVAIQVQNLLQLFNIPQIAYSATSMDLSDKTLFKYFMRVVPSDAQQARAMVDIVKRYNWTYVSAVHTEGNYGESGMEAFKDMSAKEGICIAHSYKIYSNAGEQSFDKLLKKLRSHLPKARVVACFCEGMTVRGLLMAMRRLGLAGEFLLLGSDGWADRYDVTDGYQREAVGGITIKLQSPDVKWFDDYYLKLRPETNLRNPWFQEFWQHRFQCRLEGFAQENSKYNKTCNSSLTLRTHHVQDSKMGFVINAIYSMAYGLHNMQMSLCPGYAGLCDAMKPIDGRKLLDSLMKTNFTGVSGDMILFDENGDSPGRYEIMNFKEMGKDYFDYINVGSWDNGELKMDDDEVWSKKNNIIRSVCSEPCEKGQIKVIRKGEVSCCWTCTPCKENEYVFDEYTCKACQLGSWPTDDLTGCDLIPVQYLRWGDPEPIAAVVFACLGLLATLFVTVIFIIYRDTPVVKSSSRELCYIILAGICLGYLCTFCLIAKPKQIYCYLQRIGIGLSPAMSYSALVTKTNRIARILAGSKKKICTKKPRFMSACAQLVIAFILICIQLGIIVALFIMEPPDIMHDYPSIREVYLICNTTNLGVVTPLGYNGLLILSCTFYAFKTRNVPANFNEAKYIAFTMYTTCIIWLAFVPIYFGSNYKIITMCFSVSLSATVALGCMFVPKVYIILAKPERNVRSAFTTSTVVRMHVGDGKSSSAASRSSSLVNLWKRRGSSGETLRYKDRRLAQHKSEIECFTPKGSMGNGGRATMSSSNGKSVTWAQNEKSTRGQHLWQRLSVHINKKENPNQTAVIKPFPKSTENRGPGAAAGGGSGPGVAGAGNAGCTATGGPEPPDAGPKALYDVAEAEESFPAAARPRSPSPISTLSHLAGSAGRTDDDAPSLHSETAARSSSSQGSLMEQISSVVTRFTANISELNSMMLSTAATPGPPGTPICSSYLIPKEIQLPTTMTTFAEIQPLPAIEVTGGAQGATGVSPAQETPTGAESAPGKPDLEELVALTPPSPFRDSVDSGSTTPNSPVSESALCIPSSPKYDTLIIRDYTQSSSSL
Sequence of Metabotropic glutamate receptor 5 (Rattus norvegicus) (P31424 21-1203 limits assumed): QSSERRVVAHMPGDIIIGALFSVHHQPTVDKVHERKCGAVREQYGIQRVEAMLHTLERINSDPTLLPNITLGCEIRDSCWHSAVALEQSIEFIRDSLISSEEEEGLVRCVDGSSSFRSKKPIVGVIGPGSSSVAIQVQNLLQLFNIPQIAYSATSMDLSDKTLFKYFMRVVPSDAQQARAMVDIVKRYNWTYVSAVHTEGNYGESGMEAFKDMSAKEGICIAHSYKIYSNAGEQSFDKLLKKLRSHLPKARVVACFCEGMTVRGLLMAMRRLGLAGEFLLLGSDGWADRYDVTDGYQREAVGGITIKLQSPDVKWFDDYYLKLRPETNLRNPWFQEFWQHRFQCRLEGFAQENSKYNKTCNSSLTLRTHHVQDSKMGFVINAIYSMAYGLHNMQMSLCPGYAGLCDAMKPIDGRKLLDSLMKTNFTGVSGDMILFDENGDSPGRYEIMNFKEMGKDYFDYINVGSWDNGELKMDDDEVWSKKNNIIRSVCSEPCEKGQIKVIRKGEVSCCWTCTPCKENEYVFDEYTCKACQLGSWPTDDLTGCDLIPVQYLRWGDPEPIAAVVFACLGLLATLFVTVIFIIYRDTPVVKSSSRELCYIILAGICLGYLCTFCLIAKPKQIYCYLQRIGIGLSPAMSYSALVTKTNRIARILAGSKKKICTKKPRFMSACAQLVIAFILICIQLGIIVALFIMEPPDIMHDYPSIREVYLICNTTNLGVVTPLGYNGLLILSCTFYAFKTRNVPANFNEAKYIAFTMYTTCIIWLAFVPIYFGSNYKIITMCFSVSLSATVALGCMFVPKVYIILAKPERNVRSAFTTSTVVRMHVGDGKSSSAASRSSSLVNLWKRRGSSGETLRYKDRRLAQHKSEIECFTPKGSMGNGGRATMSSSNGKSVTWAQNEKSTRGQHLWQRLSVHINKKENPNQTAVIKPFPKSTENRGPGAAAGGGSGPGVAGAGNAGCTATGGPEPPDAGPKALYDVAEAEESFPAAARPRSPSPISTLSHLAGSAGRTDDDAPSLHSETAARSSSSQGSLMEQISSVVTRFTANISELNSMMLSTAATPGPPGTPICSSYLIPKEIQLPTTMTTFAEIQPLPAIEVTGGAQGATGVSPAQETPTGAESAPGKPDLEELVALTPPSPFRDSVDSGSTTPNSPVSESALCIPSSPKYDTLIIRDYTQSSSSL

What is called EC50 is the concentration at which the effect is half-maximal. Take `O=C(Nc1cccc(F)c1)c1cccc(Cl)c1`: the Activity in assay [1] stood at 58%. Also, the EC50 in assay [2] came to 297 nM.

Consider `Fc1cccc(/C=N/N=C/c2cccc(F)c2)c1`, for which the Activity in assay [3] is less than 70%. `N#Cc1cccc(C(=O)Nc2cc(-c3ccccc3)nn2-c2ccccc2)c1`: the Activity in assay [3] was less than 70%.

Turning to `COc1cccc(C#Cc2ccc(C)cn2)c1`, the Activity in assay [1] is 50%.

What is called IC50 is the concentration that gives 50% inhibition. Consider `Cc1cc(C#Cc2cncnc2)ccc1F`, for which the Activity in assay [1] amounted to 100%. For the same molecule, the IC50 in assay [2] turned out to be 350 nM. As for `Clc1cccc(C#Cc2cncnc2)c1`, the Activity in assay [1] was found to be 100%. For the same molecule, in assay [2], the IC50 was 34 nM.

In the case of `O=Cc1ccc(C#Cc2cncnc2)cc1`, in assay [4], the EC50 turned out to be 7900 nM. With `Cc1ccc(C)c(C#Cc2cncnc2)c1`, in assay [1], the Activity was 58%. The IC50 in assay [2] is 11200 nM. A word on the Ki: it is a dissociation constant, usually derived from enzyme kinetics or from competition with a known ligand. For the molecule `C(#Cc1cncnc1)c1ccccc1`, the Activity in assay [1] was found to be 71%. Moreover, the IC50 in assay [2] was 480 nM. The affinity in assay [5], expressed as Ki, was 126 nM. For the molecule `Cc1ccc(C#Cc2cncc(Br)c2)nc1`, the Activity in assay [1] was found to be 50%. Consider `FC(F)(F)c1cccc(C#Cc2cncnc2)c1`, for which the Activity in assay [1] came out at 100%. For the same molecule, in assay [2], the IC50 was found to be 450 nM. On the same counts, the results for `C(#Cc1cncnc1)c1ccc(-c2ccccc2)cc1` are 100% and 7800 nM. In assay [4], `Clc1ccc(C#Cc2cncnc2)cc1` displayed an EC50 of 3900 nM. Regarding `O=C(Nc1ccc(Cl)cc1CN1C(=O)c2ccccc2C1=O)c1ccccc1O`, the Activity in assay [3] was less than 70%. In turn, `CCc1ccc(C#Cc2cncnc2)cc1` came in with an EC50 in assay [4] of 18800 nM. For `Fc1cc(F)cc(C#Cc2cncnc2)c1`, the Activity in assay [1] stood at 100%. Also, the IC50 in assay [2] amounted to 6400 nM.

Consider `Cc1cccc(C#Cc2cncnc2)c1`, for which, in assay [1], the Activity is 100%. Moreover, in assay [2], the IC50 is 7 nM. Consider `Cc1ccc(C#Cc2cncnc2)cc1`, for which a half-maximal effect in assay [4] (EC50) was put at 3300 nM. Moreover, the Activity in assay [3] was determined as 99%.
